The record followed here is ChEMBL document CHEMBL1140243, “Synthesis and SAR of 2,3-diarylpyrrole inhibitors of parasite cGMP-dependent protein kinase as novel anticoccidial agents” (Bioorg Med Chem Lett, 2005).

The species entered for assay [1] is Gallus gallus. Kind of assay: Anticoccidial activity (percent reduction in oocyst production) against Eimeria praecox in chickens at 66 ppm; Range = 50-79 %. The class given is functional. The arrangement: scale not given: the % may be the effect or the level left.
The species entered for assay [2] is Gallus gallus. The assay is described as follows: Anticoccidial activity (percent reduction in oocyst production) against Eimeria mitis in chickens at 66 ppm; Range = 50-79 %. The class given is functional. The arrangement: scale not given: the % may be the effect or the level left.
Assay [3] is filed under the species Gallus gallus. Kind of assay: Anticoccidial activity (percent reduction in oocyst production) against Eimeria maxima in chickens at 66 ppm; Range = 50-79 %. The class given is functional. The arrangement: scale not given: the % may be the effect or the level left.
Assay [4] is filed under the species Gallus gallus. Kind of assay: Anticoccidial activity (percent reduction in oocyst production) against Eimeria brunetti in chickens at 66 ppm; Range = 50-79 %. The arrangement: scale not given: the % may be the effect or the level left. The class given is functional.
Assay [5] is filed under the species Gallus gallus. The assay is described as follows: Anticoccidial activity (percent reduction in oocyst production) against Eimeria necatrix in chickens at 66 ppm; Range = 50-79 %. The class given is functional. The arrangement: scale not given: the % may be the effect or the level left.
Assay [6] is filed under the species Gallus gallus. Kind of assay: Anticoccidial activity (percent reduction in oocyst production) against Eimeria acervulina in chickens at 66 ppm; Range = 50-79 %. The class given is functional. The arrangement: scale not given: the % may be the effect or the level left.
The species entered for assay [7] is Gallus gallus. Kind of assay: Anticoccidial activity (percent reduction in oocyst production) against Eimeria tenella in chickens at 66 ppm; Range = 50-79 %. The class given is functional. The arrangement: scale not given: the % may be the effect or the level left.
For assay [8], the species on record is Gallus gallus. Kind of assay: Anticoccidial activity (percent reduction in oocyst production) against Eimeria mivati in chickens at 66 ppm; Range = 50-79 %. The class given is functional. The arrangement: scale not given: the % may be the effect or the level left.
The species entered for assay [9] is Gallus gallus. Kind of assay: Anticoccidial activity (percent reduction in oocyst production) against Eimeria praecox in chickens at 25 ppm; Range = 50-79 %. The class given is functional. The arrangement: scale not given: the % may be the effect or the level left.
The species entered for assay [10] is Gallus gallus. Kind of assay: Anticoccidial activity (percent reduction in oocyst production) against Eimeria mitis in chickens at 25 ppm; Range = 50-79 %. The class given is functional. The arrangement: scale not given: the % may be the effect or the level left.
In assay [11] the test system is Eimeria tenella. The assay is described as follows: Anticoccidial activity (percent reduction in oocyst production) against Eimeria tenella in white leghorn chickens at 100 ppm. The arrangement: scale not given: the % may be the effect or the level left. The class given is functional. A digest of the protocol: (§1)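 White Leghorn chicks were acclimated, then at 3 days old sorted by weight and randomized to medicated or control diets. There were one or two replicates of two birds per treatment. After 24 h of premedication, one bird per replicate got E. acervulina and the other E. tenella, both drug-sensitive laboratory strains. Inocula were sporulated oocysts in tap water, 0.25 mL per bird, giving low-to-moderate infection.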

The species entered for assay [12] is Gallus gallus. The assay is described as follows: Anticoccidial activity (percent reduction in oocyst production) against Eimeria maxima in chickens at 25 ppm; Range = 50-79 %. The class given is functional. The arrangement: scale not given: the % may be the effect or the level left.
The species entered for assay [13] is Gallus gallus. Kind of assay: Anticoccidial activity (percent reduction in oocyst production) against Eimeria mivati in chickens at 25 ppm; Range = 50-79 %. The arrangement: scale not given: the % may be the effect or the level left. The class given is functional.
Assay [14] has as its system Eimeria acervulina. The assay is described as follows: Anticoccidial activity (percent reduction in oocyst production) against Eimeria acervulina in white leghorn chickens at 100 ppm. The class given is functional. The arrangement: scale not given: the % may be the effect or the level left. A digest of the protocol:
as §1

The species named for assay [15] is Gallus gallus. The assay is described as follows: Anticoccidial activity (percent reduction in oocyst production) against Eimeria necatrix in chickens at 25 ppm; Range = 50-79 %. The arrangement: scale not given: the % may be the effect or the level left. The class given is functional.
Assay [16] is filed under the species Gallus gallus. The assay is described as follows: Anticoccidial activity (percent reduction in oocyst production) against Eimeria acervulina in chickens at 25 ppm; Range = 50-79 %. The class given is functional. The arrangement: scale not given: the % may be the effect or the level left. A digest of the protocol:
as §1

The target of assay [17] is cGMP-dependent protein kinase (Eimeria tenella, UniProt Q8MMZ8). The assay is described as follows: In vitro inhibition of Eimeria tenella cGMP-dependent protein kinase.
cGMP-dependent protein kinase, sequence (Q8MMZ8 whole entry): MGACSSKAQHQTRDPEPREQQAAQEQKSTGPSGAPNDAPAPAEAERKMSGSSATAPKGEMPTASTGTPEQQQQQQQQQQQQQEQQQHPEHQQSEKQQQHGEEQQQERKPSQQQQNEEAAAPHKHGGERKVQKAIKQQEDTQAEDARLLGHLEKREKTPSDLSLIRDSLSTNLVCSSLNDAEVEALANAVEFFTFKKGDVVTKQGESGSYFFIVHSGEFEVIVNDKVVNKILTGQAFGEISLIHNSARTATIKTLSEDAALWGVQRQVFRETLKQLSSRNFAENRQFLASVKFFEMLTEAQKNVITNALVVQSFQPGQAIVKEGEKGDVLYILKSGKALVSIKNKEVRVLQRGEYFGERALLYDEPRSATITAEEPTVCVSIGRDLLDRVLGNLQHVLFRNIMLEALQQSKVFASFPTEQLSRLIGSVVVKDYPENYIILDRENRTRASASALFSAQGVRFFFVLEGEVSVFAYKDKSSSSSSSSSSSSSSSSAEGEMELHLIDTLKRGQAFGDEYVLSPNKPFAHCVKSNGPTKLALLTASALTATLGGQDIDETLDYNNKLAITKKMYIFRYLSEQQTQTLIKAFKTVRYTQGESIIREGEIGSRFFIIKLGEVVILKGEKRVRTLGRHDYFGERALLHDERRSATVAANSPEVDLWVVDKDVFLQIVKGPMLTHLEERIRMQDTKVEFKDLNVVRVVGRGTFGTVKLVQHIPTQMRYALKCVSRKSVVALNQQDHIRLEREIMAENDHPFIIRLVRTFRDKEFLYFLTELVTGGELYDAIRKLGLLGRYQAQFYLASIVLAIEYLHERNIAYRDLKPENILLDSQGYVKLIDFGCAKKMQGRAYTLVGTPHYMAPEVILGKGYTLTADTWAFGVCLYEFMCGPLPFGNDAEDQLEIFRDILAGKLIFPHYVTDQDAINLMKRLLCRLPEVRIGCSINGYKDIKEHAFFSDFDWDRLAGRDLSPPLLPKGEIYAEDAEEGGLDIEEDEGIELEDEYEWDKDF
The species named for assay [18] is Gallus gallus. Kind of assay: Anticoccidial activity (percent reduction in oocyst production) against Eimeria maxima in chickens at 50 ppm. The class given is functional. The arrangement: scale not given: the % may be the effect or the level left.
Assay [19] is filed under the species Gallus gallus. The assay is described as follows: Anticoccidial activity (percent reduction in oocyst production) against Eimeria maxima in chickens at 75 ppm. The class given is functional. The arrangement: scale not given: the % may be the effect or the level left.
The species entered for assay [20] is Gallus gallus. Kind of assay: Anticoccidial activity (percent reduction in oocyst production) against Eimeria mitis in chickens at 125 ppm. The class given is functional. The arrangement: scale not given: the % may be the effect or the level left.
The species named for assay [21] is Gallus gallus. The assay is described as follows: Anticoccidial activity (percent reduction in oocyst production) against Eimeria mivati in chickens at 50 ppm. The class given is functional. The arrangement: scale not given: the % may be the effect or the level left.
The species entered for assay [22] is Gallus gallus. Kind of assay: Anticoccidial activity (percent reduction in oocyst production) against Eimeria mivati in chickens at 75 ppm. The class given is functional. The arrangement: scale not given: the % may be the effect or the level left.
Assay [23] is filed under the species Gallus gallus. The assay is described as follows: Anticoccidial activity (percent reduction in oocyst production) against Eimeria maxima in chickens at 125 ppm. The arrangement: scale not given: the % may be the effect or the level left. The class given is functional.
The species named for assay [24] is Gallus gallus. The assay is described as follows: Anticoccidial activity (percent reduction in oocyst production) against Eimeria mivati in chickens at 125 ppm. The class given is functional. The arrangement: scale not given: the % may be the effect or the level left.
The species entered for assay [25] is Gallus gallus. The assay is described as follows: Anticoccidial activity (percent reduction in oocyst production) against Eimeria praecox in chickens at 50 ppm. The class given is functional. The arrangement: scale not given: the % may be the effect or the level left.
The species entered for assay [26] is Gallus gallus. The assay is described as follows: Anticoccidial activity (percent reduction in oocyst production) against Eimeria praecox in chickens at 75 ppm. The arrangement: scale not given: the % may be the effect or the level left. The class given is functional.
For assay [27], the species on record is Gallus gallus. Kind of assay: Anticoccidial activity (percent reduction in oocyst production) against Eimeria tenella in chickens at 50 ppm. The arrangement: scale not given: the % may be the effect or the level left. The class given is functional. The gist of the method: as §1
Assay [28] is filed under the species Gallus gallus. Kind of assay: Anticoccidial activity (percent reduction in oocyst production) against Eimeria tenella in chickens at 75 ppm. The class given is functional. The arrangement: scale not given: the % may be the effect or the level left. The gist of the method:
as §1

Assay [29] is filed under the species Gallus gallus. The assay is described as follows: Anticoccidial activity (percent reduction in oocyst production) against Eimeria brunetti in chickens at 50 ppm. The class given is functional. The arrangement: scale not given: the % may be the effect or the level left.
The species named for assay [30] is Gallus gallus. The assay is described as follows: Anticoccidial activity (percent reduction in oocyst production) against Eimeria brunetti in chickens at 75 ppm. The arrangement: scale not given: the % may be the effect or the level left. The class given is functional.
Assay [31] is filed under the species Gallus gallus. Kind of assay: Anticoccidial activity (percent reduction in oocyst production) against Eimeria necatrix in chickens at 50 ppm. The class given is functional. The arrangement: scale not given: the % may be the effect or the level left.
The species entered for assay [32] is Gallus gallus. Kind of assay: Anticoccidial activity (percent reduction in oocyst production) against Eimeria necatrix in chickens at 75 ppm. The class given is functional. The arrangement: scale not given: the % may be the effect or the level left.
For assay [33], the species on record is Gallus gallus. Kind of assay: Anticoccidial activity (percent reduction in oocyst production) against Eimeria praecox in chickens at 125 ppm. The class given is functional. The arrangement: scale not given: the % may be the effect or the level left.
For assay [34], the species on record is Gallus gallus. Kind of assay: Anticoccidial activity (percent reduction in oocyst production) against Eimeria tenella in chickens at 125 ppm. The arrangement: scale not given: the % may be the effect or the level left. The class given is functional. A digest of the protocol:
as §1

For assay [35], the species on record is Gallus gallus. The assay is described as follows: Anticoccidial activity (percent reduction in oocyst production) against Eimeria brunetti in chickens at 125 ppm. The class given is functional. The arrangement: scale not given: the % may be the effect or the level left.
The species entered for assay [36] is Gallus gallus. The assay is described as follows: Anticoccidial activity (percent reduction in oocyst production) against Eimeria necatrix in chickens at 125 ppm. The arrangement: scale not given: the % may be the effect or the level left. The class given is functional.
The species named for assay [37] is Gallus gallus. The assay is described as follows: Anticoccidial activity (percent reduction in oocyst production) against Eimeria mitis in chickens at 50 ppm. The class given is functional. The arrangement: scale not given: the % may be the effect or the level left.
The species entered for assay [38] is Gallus gallus. The assay is described as follows: Anticoccidial activity (percent reduction in oocyst production) against Eimeria mitis in chickens at 75 ppm. The class given is functional. The arrangement: scale not given: the % may be the effect or the level left.
The species entered for assay [39] is Gallus gallus. Kind of assay: Anticoccidial activity (percent reduction in oocyst production) against Eimeria acervulina in chickens at 50 ppm. The class given is functional. The arrangement: scale not given: the % may be the effect or the level left. The gist of the method:
as §1

For assay [40], the species on record is Gallus gallus. The assay is described as follows: Anticoccidial activity (percent reduction in oocyst production) against Eimeria acervulina in chickens at 75 ppm. The class given is functional. The arrangement: scale not given: the % may be the effect or the level left. A digest of the protocol: as §1
The species named for assay [41] is Gallus gallus. Kind of assay: Anticoccidial activity (percent reduction in oocyst production) against Eimeria acervulina in chickens at 125 ppm. The arrangement: scale not given: the % may be the effect or the level left. The class given is functional. A digest of the protocol:
as §1

The subject of assay [42] is Gallus gallus. The assay is described as follows: Oral bioavailability in the chicken. The class given is functional, organism-based.
The species entered for assay [43] is Gallus gallus. Kind of assay: Anticoccidial activity (percent reduction in oocyst production) against Eimeria tenella in chickens at 25 ppm; Range = 50-79 %. The class given is functional. The arrangement: scale not given: the % may be the effect or the level left. The gist of the method: as §1
For assay [44], the species on record is Gallus gallus. Kind of assay: Anticoccidial activity (percent reduction in oocyst production) against Eimeria brunetti in chickens at 25 ppm; Range = 50-79 %. The class given is functional. The arrangement: scale not given: the % may be the effect or the level left.
The species entered for assay [45] is Gallus gallus. The assay is described as follows: Half-life in the chicken. The class given is functional, organism-based.

pIC50: −log10 of the molar value.

As to `CC[C@@H](C(=O)[C@@H](C)[C@@H](O)[C@H](C)[C@@H]1O[C@@H]([C@@H](CC)C(=O)O)CC[C@@H]1C)[C@H]1O[C@]2(C=C[C@@H](O)[C@]3(CC[C@@](C)([C@H]4CC[C@](O)(CC)[C@H](C)O4)O3)O2)[C@H](C)C[C@@H]1C` [SALINOMYCIN], the Activity in assay [1], in assay [2], in [3], in assay [4], in assay [5] and in [6] was less than 79% in each case. The Activity in assay [7] and in assay [8] was less than 79% throughout.
Broadly, the pIC50 is the IC50 on a negative log10 scale, so that one unit is a factor of ten. Regarding `CCN1CCC(c2cc(-c3ccncc3)c(-c3ccc(F)cc3)[nH]2)CC1`, the Activity in assay [9] is recorded as less than 79%; in [10], less than 79%; in assay [11] it was “>=80%”; in [12] it was less than 79%; in [13], less than 79%; in assay [14], “>=80%”. The Activity is less than 79% in assay [15]; less than 79% in assay [16]; “>=80%” in assay [18]; “>=80%” in assay [19]; “>=80%” in [20]; “>=80%” in [21]. Besides, the Activity result in assay [22], in assay [23], in [24], in assay [25], in assay [26] and in [27] was “>=80%” in each case. Moreover, the Activity result in [28], in [29], in [30], in [31], in [32] and in assay [33] was “>=80%” throughout. Also, the Activity result in assay [34], in assay [35], in assay [36], in [37], in assay [38] and in [39] was “>=80%” throughout. The Activity result in assay [40] is recorded as “>=80%”; in assay [41], “>=80%”; in assay [43], less than 79%; in assay [44], less than 79%. Also, the pIC50 in assay [17] was 9.55. Moreover, the bioavailability in assay [42] worked out at 84%. This compound returned a T1/2 in assay [45] of 1.2 h.
